Test results taken from ChEMBL document CHEMBL1681672, “Antitumor agents 283. Further elaboration of desmosdumotin C analogs as potent antitumor agents: activation of spindle assembly checkpoint as possible mode of action” (2011).
Activity calls are given as the source filed them. The rule behind the calls is not given here.

What was measured:
[1] = Antiproliferative activity against human KBVIN cells expressing P-glycoprotein after 3 days by sulforhodamine B assay; assay type: functional; conditions: 72 h, read-out: ED50 (the source's name)
Outline: (§1)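 Cells were seeded from freshly trypsinized suspensions at 1500–7500 cells/well and dosed from DMSO-diluted stock. After 3 days of culture, attached cells were fixed with cold 50% TCA and stained with 0.4% SRB. Bound dye was solubilized and absorbance read at 562 nm. ED50 is the concentration giving 50% growth reduction versus untreated cells, averaged from at least three independent determinations. Cells were grown in RPMI-1640 with 25 mM HEPES, 10% FBS and kanamycin.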

HepG2 = experiment: Antiproliferative activity against human HepG2 cells after 3 days by sulforhodamine B assay; assay type: functional; conditions: for EC50: HepG2, 72 h, read-out: ED50 (the source's name); outline: as §1
PC-3 = experiment: Antiproliferative activity against human PC3 cells after 3 days by sulforhodamine B assay; assay type: functional; conditions: for EC50: PC-3, 72 h, read-out: ED50 (the source's name); outline: as §1
KB = experiment: Antiproliferative activity against human KB cells after 3 days by sulforhodamine B assay; assay type: functional; conditions: 72 h, read-out: ED50 (the source's name); outline: as §1
A549 = experiment: Antiproliferative activity against human A549 cells after 3 days by sulforhodamine B assay; assay type: functional; conditions: A549, 72 h, read-out: ED50 (the source's name); outline: as §1
HCT-8 = experiment: Antiproliferative activity against human HCT8 cells after 3 days by sulforhodamine B assay; assay type: functional; conditions: HCT-8, 72 h, read-out: ED50 (the source's name); outline: as §1
1A9 = experiment: Antiproliferative activity against human 1A9 cells after 3 days by sulforhodamine B assay; assay type: functional; conditions: 1A9, 72 h, read-out: ED50 (the source's name); outline: as §1
MCF7 = experiment: Antiproliferative activity against human MCF7 cells after 3 days by sulforhodamine B assay; assay type: functional; conditions: MCF7, 72 h, read-out: ED50 (the source's name)
[2] = Upregulation of MAD2L1 transcript in human CL1-5 cells at 0.05 ug/ml after 24 hrs by semi-quantitative RT-PCR; assay type: functional, cell-based
Outline: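 CL1-5 cells were seeded at 2.5×10^5 per 60 mm dish and grown 48 h in RPMI with 10% FBS at 37 °C in 5% CO2. Cells then received DMSO or 0.05 μg/mL compound for 24 h. Total RNA was extracted with TRIzol and MAD2L1 was amplified by RT-PCR, with Gβ-like as the control transcript, and bands were compared on gel.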

[3] = Effect on dynein1 mRNA expression in human CL1-5 cells at 0.05 ug/ml after 24 hrs by RT-PCR relative to DMSO control; assay type: functional
[4] = Antiproliferative activity against human CL1-5 cells; assay type: functional; conditions: read-out: ED50 (the source's name)
[5] = Effect on Aurora A mRNA expression in human CL1-5 cells at 0.05 ug/ml after 24 hrs by Affymetrix GeneChip microarray relative to DMSO control
[6] = Effect on cyclinB mRNA expression in human CL1-5 cells at 0.05 ug/ml after 24 hrs by RT-PCR relative to DMSO control; assay type: functional
[7] = Effect on Aurora B mRNA expression in human CL1-5 cells at 0.05 ug/ml after 24 hrs by Affymetrix GeneChip microarray relative to DMSO control
[8] = Effect on CDK1 mRNA expression in human CL1-5 cells at 0.05 ug/ml after 24 hrs by Affymetrix GeneChip microarray relative to DMSO control
[9] = Effect on securin mRNA expression in human CL1-5 cells at 0.05 ug/ml after 24 hrs by RT-PCR relative to DMSO control; assay type: functional
[10] = Effect on MAD2 mRNA expression in human CL1-5 cells at 0.05 ug/ml after 24 hrs by RT-PCR relative to DMSO control; assay type: functional
[11] = Effect on NEK2A mRNA expression in human CL1-5 cells at 0.05 ug/ml after 24 hrs by Affymetrix GeneChip microarray relative to DMSO control
[12] = Effect on MAD1 mRNA expression in human CL1-5 cells at 0.05 ug/ml after 24 hrs by RT-PCR relative to DMSO control; assay type: functional
[13] = Effect on KNSL1 mRNA expression in human CL1-5 cells at 0.05 ug/ml after 24 hrs by RT-PCR relative to DMSO control; assay type: functional
[14] = Effect on separase mRNA expression in human CL1-5 cells at 0.05 ug/ml after 24 hrs by RT-PCR relative to DMSO control; assay type: functional
[15] = Effect on dynactin mRNA expression in human CL1-5 cells at 0.05 ug/ml after 24 hrs by RT-PCR relative to DMSO control; assay type: functional

SMILES	EC50 (HepG2)	EC50 (PC-3)	EC50 (KB)	EC50 (A549)	EC50 (HCT-8)	EC50 (MCF7)	EC50 [1]	EC50 (1A9)	further results
CCCCC1=C(OC)C(CCCC)(CCCC)C(=O)/C(=C(O)\C=C\c2ccccc2)C1=O	23.9 µM	13 µM	7 µM	6.4 µM	7.8 µM	4.4 µM	8.6 µM	5.9 µM	–
CCCCOC1=C(CCC)C(=O)/C(=C(O)/C=C/c2ccccc2)C(=O)C1(CCC)CCC	8 µM	9.6 µM	8 µM	7.1 µM	8.7 µM	5.3 µM	8.9 µM	–	–
CCCC1(CC=C(C)C)C(=O)C(C(=O)/C=C/c2ccccc2)=C(O)C(CCC)(CCC)C1=O (stereo not drawn)	6.4 µM	8.4 µM	8.2 µM	7.1 µM	6.7 µM	5.8 µM	7.3 µM	–	–
CCCC1=C(OCCC(C)C)C(CCC)(CCC)C(=O)/C(=C(O)\C=C\c2ccccc2)C1=O	15.5 µM	17 µM	10.6 µM	11.3 µM	15.3 µM	9.1 µM	19.2 µM	–	–
CCCC1=C(OC)C(CCC)(CCC)C(=O)/C(=C(O)\C=C\c2ccc(I)cc2)C1=O	2.4 µM	2.8 µM	1.5 µM	1.4 µM	1.1 µM	1.8 µM	1.4 µM	1.8 µM	–
CCCC1=C(OC)C(CCC)(CCC)C(=O)/C(=C(O)\C=C\c2ccc(Br)cc2)C1=O	–	4.7 µM	1.8 µM	2 µM	2.6 µM	–	1.8 µM	1.9 µM	Activity [2]: Active; fold change (FC) [3]: 2; EC50 [4]: 0.11 µM; fold change (FC) [5]: 2; fold change (FC) [6]: 2; fold change (FC) [7]: 2; fold change (FC) [8]: 2; fold change (FC) [9]: 2; fold change (FC) [10]: 2; fold change (FC) [11]: 2; fold change (FC) [12]: 2; fold change (FC) [13]: 2; fold change (FC) [14]: 2; fold change (FC) [15]: 2
CCCC1=C(OCC)C(CCC)(CCC)C(=O)/C(=C(O)\C=C\c2ccccc2)C1=O	11.2 µM	12.5 µM	6.4 µM	4.6 µM	5.6 µM	2.6 µM	3.5 µM	4.3 µM	–
CCCOC1=C(CCC)C(=O)/C(=C(O)/C=C/c2ccccc2)C(=O)C1(CCC)CCC	8.3 µM	8.6 µM	2.7 µM	1.9 µM	2.6 µM	1.6 µM	2.4 µM	2 µM	–
CC(=O)O[C@H]1C(=O)[C@@]2(C)[C@H]([C@H](OC(=O)c3ccccc3)[C@]3(O)C[C@H](OC(=O)[C@H](O)[C@@H](NC(=O)c4ccccc4)c4ccccc4)C(C)=C1C3(C)C)[C@]1(OC(C)=O)CO[C@@H]1C[C@@H]2O [PACLITAXEL]	> 0.1 µM	0.00887 µM	0.00287 µM	0.00256 µM	> 0.1 µM	> 0.1 µM	> 0.1 µM	0.00209 µM	–
CCCC1=C(OC)C(CCC)(CCC)C(=O)/C(=C(O)\C=C\c2ccccc2)C1=O	–	8.2 µM	4.6 µM	3.6 µM	3.5 µM	–	3.4 µM	3.7 µM	–

More lines, in order of falling EC50 (KB), values ahead:

EC50 (HepG2)	EC50 (PC-3)	EC50 (KB)	EC50 (A549)	EC50 (HCT-8)	EC50 (MCF7)	SMILES	EC50 [1]	EC50 (1A9)	further results
–	–	17.5 µM	18.4 µM	13 µM	25.2 µM	COC1=C(CCC(C)C)C(=O)/C(=C(O)/C=C/c2ccccc2)C(=O)C1(CCC(C)C)CCC(C)C	20.3 µM	16.3 µM	ED50 (HepG2): inactive; ED50 (PC-3): inactive
11.2 µM	12.2 µM	13.3 µM	10.3 µM	13.7 µM	8.2 µM	COC1=C(CC=C(C)C)C(=O)/C(=C(O)/C=C/c2ccccc2)C(=O)C1(CC=C(C)C)CC=C(C)C [3,3,5-TRIPRENYLDESMOSDUMOTIN C]	8.9 µM	–	–
–	35.6 µM	12.8 µM	11.2 µM	11.8 µM	–	COC1=C(C)C(O)=C(C(=O)/C=C/c2ccccc2)C(=O)C1(C)C [DESMOSDUMOTIN C]	9.6 µM	11.2 µM	–
14.5 µM	12.4 µM	7.9 µM	4.4 µM	7.5 µM	3.7 µM	COC1=C(CC(C)C)C(=O)/C(=C(O)/C=C/c2ccccc2)C(=O)C1(CC(C)C)CC(C)C	8.2 µM	8 µM	–
7.3 µM	9.6 µM	6.4 µM	8.2 µM	7.8 µM	5.1 µM	CCCOC1=C(CCC)C(=O)/C(=C(O)/C=C/c2ccc(I)cc2)C(=O)C1(CCC)CCC	6.2 µM	–	–
13.4 µM	12.2 µM	4.8 µM	1.7 µM	8 µM	4.4 µM	CCCC1=C(OCC(C)C)C(CCC)(CCC)C(=O)/C(=C(O)\C=C\c2ccccc2)C1=O	4.1 µM	6.9 µM	–
0.0029 µM	0.0121 µM	0.0024 µM	0.0048 µM	0.0242 µM	0.0121 µM	CC[C@]1(O)C[C@H]2CN(CCc3c([nH]c4ccccc34)[C@@](C(=O)OC)(c3cc4c(cc3OC)N(C=O)[C@H]3[C@@](O)(C(=O)OC)[C@H](OC(C)=O)[C@]5(CC)C=CCN6CC[C@]43[C@@H]65)C2)C1 [VINCRISTINE]	> 0.1 µM	–	–
